Test system: RAW264.7
Test: Cytotoxicity against mouse RAW264.7 cells assessed as cell viability at nitric oxide IC50 level by MTT assay
Format: cell-based
Conditions: not given
How it was run: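 Viability was read by MTT colorimetric assay on the cells remaining after the NO assay. That assay seeded RAW 264.7 cells at 2 × 10^6 cells/mL and stimulated them with 1 μg/mL LPS, with or without compounds, for 24 h at 37 °C.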

Row | Compound | Activity
1 | C=C[C@]1(C)CC[C@@]2(C)c3cc(O)c(O)c(C)c3CC[C@@H]2C1 | Non-toxic
2 | C=C[C@]1(C)CC[C@]2(C)[C@H](CC[C@H]3[C@@](C)(CO)C(=O)C=C[C@]32O)C1 | Non-toxic
3 | C=C[C@]1(C)CC[C@@]2(C)C3=CC(=O)O[C@@H]3C(C)(C)C[C@H](O)[C@@H]2C1 | Non-toxic
4 | CC1=C2[C@H](OC1=O)[C@H](O)[C@H]1[C@]3(C)CCCC(C)(C)[C@H]3CC[C@@]1(O)[C@H]2O | Non-toxic
5 | CC1=C2[C@@H](O)[C@@]3(O)CC[C@@H]4C(C)(C)CCC[C@@]4(C)[C@@H]3[C@@H](O)[C@H]2OC1=O | Non-toxic
6 | CC1=C2[C@H]3O[C@]34CC[C@@H]3C(C)(C)CCC[C@@]3(C)[C@@H]4[C@@H](O)[C@H]2OC1=O | Non-toxic
7 | CC1=C2[C@@H](O)C3=C([C@@H](O)[C@H]2OC1=O)[C@]1(C)CCCC(C)(C)[C@H]1CC3 | Non-toxic
8 | CC1=C2[C@@H](O)C3=CC[C@@H]4C(C)(C)CCC[C@@]4(C)[C@@H]3[C@@H](O)[C@H]2OC1=O | Non-toxic
9 | CC1=C2C(=O)C3=C([C@@H](O)[C@H]2OC1=O)[C@]1(C)CCCC(C)(C)[C@H]1CC3 | Non-toxic
10 | CC1=C2C=C3CC[C@@H]4C(C)(C)CCC[C@@]4(C)[C@@H]3[C@H](O)[C@H]2OC1=O | Non-toxic
11 | CC1=C2C=C3[C@@H](O)C[C@@H]4C(C)(C)CCC[C@@]4(C)[C@@H]3[C@@H](O)[C@H]2OC1=O | Non-toxic
12 | C=C1C[C@@]23CC[C@@H]4C(C)(C)C(=O)CC[C@@]4(C)[C@@H]2C[C@@H]1[C@@H](O)C3=O | Non-toxic
13 | C[C@H]1C[C@]2(OC(=O)/C=C/c3ccccc3)C(=O)/C(CO)=C/[C@@H]3[C@H](CC[C@@]4(C)O[C@H]4[C@H]2[C@H]1O)C3(C)C | Non-toxic
14 | CC1=C[C@]23C(=O)[C@@H](C=C(CO)[C@@H](O)[C@]2(O)[C@H]1O)[C@H]1[C@@H](C[C@H]3C)C1(C)C [INGENOL] | Non-toxic

Test system: RAW264.7
Test: Inhibition of LPS-induced nitric oxide production in mouse RAW264.7 cells after 24 hrs by Griess assay
Format: functional, cell-based
Conditions: RAW264.7, 24 h
How it was run: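 RAW 264.7 cells seeded at 2 × 10^6 cells/mL and stimulated with 1 μg/mL LPS, with or without compounds, for 24 h at 37 °C. Cell-free supernatant was mixed 1:1 with Griess reagent (2% sulfanilamide in 5% phosphoric acid plus 0.2% N-(1-naphthyl)ethylenediamine). Nitrite was read at 550 nm against sodium nitrite standards. Aminoguanidine and indomethacin were positive controls. Means ± SD from triplicate experiments.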

Row | Compound | IC50
15 | C=C[C@]1(C)CC[C@@]2(C)c3cc(O)c(O)c(C)c3CC[C@@H]2C1 | 7.4 µM
16 | C=C[C@]1(C)CC[C@@]2(C)C3=CC(=O)O[C@@H]3C(C)(C)C[C@H](O)[C@@H]2C1 | > 20 µM
17 | CC1=C2[C@H](OC1=O)[C@H](O)[C@H]1[C@]3(C)CCCC(C)(C)[C@H]3CC[C@@]1(O)[C@H]2O | 5.6 µM
18 | CC1=C2[C@@H](O)[C@@]3(O)CC[C@@H]4C(C)(C)CCC[C@@]4(C)[C@@H]3[C@@H](O)[C@H]2OC1=O | > 20 µM
19 | CC1=C2[C@H]3O[C@]34CC[C@@H]3C(C)(C)CCC[C@@]3(C)[C@@H]4[C@@H](O)[C@H]2OC1=O | 12.6 µM
20 | CC1=C2[C@@H](O)C3=C([C@@H](O)[C@H]2OC1=O)[C@]1(C)CCCC(C)(C)[C@H]1CC3 | > 20 µM
21 | CC1=C2[C@@H](O)C3=CC[C@@H]4C(C)(C)CCC[C@@]4(C)[C@@H]3[C@@H](O)[C@H]2OC1=O | > 20 µM
22 | CC1=C2C(=O)C3=C([C@@H](O)[C@H]2OC1=O)[C@]1(C)CCCC(C)(C)[C@H]1CC3 | > 20 µM
23 | CC1=C2C=C3CC[C@@H]4C(C)(C)CCC[C@@]4(C)[C@@H]3[C@H](O)[C@H]2OC1=O | > 20 µM
24 | CC1=C2C=C3[C@@H](O)C[C@@H]4C(C)(C)CCC[C@@]4(C)[C@@H]3[C@@H](O)[C@H]2OC1=O | > 20 µM
25 | C=C1C[C@@]23CC[C@@H]4C(C)(C)C(=O)CC[C@@]4(C)[C@@H]2C[C@@H]1[C@@H](O)C3=O | > 20 µM
26 | C[C@H]1C[C@]2(OC(=O)/C=C/c3ccccc3)C(=O)/C(CO)=C/[C@@H]3[C@H](CC[C@@]4(C)O[C@H]4[C@H]2[C@H]1O)C3(C)C | 9.4 µM
27 | COc1ccc2c(c1)c(CC(=O)O)c(C)n2C(=O)c1ccc(Cl)cc1 [INDOMETHACIN] | 12.5 µM
28 | CC1=C[C@]23C(=O)[C@@H](C=C(CO)[C@@H](O)[C@]2(O)[C@H]1O)[C@H]1[C@@H](C[C@H]3C)C1(C)C [INGENOL] | > 20 µM
29 | N=C(N)NN [PIMAGEDINE] | 18.7 µM

Source: ChEMBL document CHEMBL3779830, “Diterpenoids from the Roots of Euphorbia fischeriana with Inhibitory Effects on Nitric Oxide Production” (J Nat Prod, 2016)
